Results as given in ChEMBL document CHEMBL4689842, “EUbOPEN Chemogenomics Library wave 1” (2021).
Values joined by “and” are separate entries in the source; they are usually repeats but may differ in a detail not shown here. Equal entries are not always repeated.

Test system: U2OS
Test: Multiplex assay against U2OS
Assay type: toxicity, cell-based
Details: human
In short: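 At seeding, live cells were stained with Hoechst33342, BioTracker Green Microtubule Cytoskeleton Dye, MitoTracker Red and Annexin V Alexa Fluor 680. After compound addition they were imaged on a CQ1 microscope at 37°C and 5% CO2, and CellPathfinder machine-learning gating sorted them into Hoechst high-intensity objects or normal cells, with normal cells further split into healthy, pyknosed or fragmented nuclei and pyknosed cells into mitotic or apoptotic. Tubulin, mitochondrial-mass and membrane-permeability phenotypes are given as per cents of cells with healthy nuclei.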

[1] = 12 h, 1 µM, compound concentration 1 uM, replicate 1
[2] = 12 h, 1 µM, compound concentration 1 uM, replicate 2
[3] = 24 h, 1 µM, compound concentration 1 uM, replicate 1
[4] = 24 h, 1 µM, compound concentration 1 uM, replicate 2
[5] = 12 h, 10 µM, compound concentration 10 uM, replicate 1
[6] = 12 h, 10 µM, compound concentration 10 uM, replicate 2
[7] = 24 h, 10 µM, compound concentration 10 uM, replicate 1
[8] = 24 h, 10 µM, compound concentration 10 uM, replicate 2
[9] = 48 h, 1 µM, compound concentration 1 uM, replicate 1
[10] = 48 h, 1 µM, compound concentration 1 uM, replicate 2
[11] = 48 h, 10 µM, compound concentration 10 uM, replicate 1
[12] = 48 h, 10 µM, compound concentration 10 uM, replicate 2

`C[C@]1(O)C[C@@H](c2nc(-c3ccc4ccc(-c5ccccc5)nc4c3)c3c(N)nccn32)C1` [LINSITINIB] was tested, and the “Population Apoptotic (%)” value [1] was 57% and 35%, the “Population Fragmented Nuclei (%)” value [1] was 10% and 3% and the “Population Healthy Nuclei (%)” value [1] was 79% and 85%. The “Population Hoechst High Intensity Objects (%)” value [1] was 2% and 4%, the “Population Mitochondria Different-Phenotype (%)” value [1] was 17% and 28% and the “Population Mitotic Cells (%)” value [1] was 42% and 64%. The “Population Normal (%)” value [1] was 97% and 95%, the “Population Pyknosed Nuclei (%)” value [1] was 9% and 11% and the “Population Tubulin-Different-Phenotype (%)” value [1] was 50%. For the same compound, the “Total Cell Count” value [1] was 132 and 196, the “Population Apoptotic (%)” value [2] was 50% and 33% and the “Population Fragmented Nuclei (%)” value [2] was 13% and 5%. For the same compound, the “Population Healthy Nuclei (%)” value [2] was 81% and 89%, the “Population Hoechst High Intensity Objects (%)” value [2] was 8% and 19% and the “Population Membrane Permeable-Phenotype (%)” value [2] was 39% and 16%. The “Population Mitochondria Different-Phenotype (%)” value [2] was 16% and 25%, the “Population Mitotic Cells (%)” value [2] was 50% and 66% and the “Population Normal (%)” value [2] was 91% and 80%. The “Population Pyknosed Nuclei (%)” value [2] was 5% and 4%, the “Population Tubulin-Different-Phenotype (%)” value [2] was 45% and 28% and the “Total Cell Count” value [2] was 83 and 65. For the same compound, the “Population Apoptotic (%)” value [3] was 48% and 53%, the “Population Fragmented Nuclei (%)” value [3] was 4% and the “Population Healthy Nuclei (%)” value [3] was 76% and 87%. The “Population Membrane Permeable-Phenotype (%)” value [3] was 23% and 8%, the “Population Mitochondria Different-Phenotype (%)” value [3] was 20% and 22% and the “Population Mitotic Cells (%)” value [3] was 51% and 46%. The “Population Normal (%)” value [3] was 94% and 98%, the “Population Pyknosed Nuclei (%)” value [3] was 11% and 8% and the “Population Tubulin-Different-Phenotype (%)” value [3] was 41% and 33%. The “Total Cell Count” value [3] was 180 and 194, the “Population Fragmented Nuclei (%)” value [4] was 12% and 8% and the “Population Healthy Nuclei (%)” value [4] was 79% and 84%. The “Population Membrane Permeable-Phenotype (%)” value [4] was 27% and 13%, the “Population Mitochondria Different-Phenotype (%)” value [4] was 19% and 28% and the “Population Mitotic Cells (%)” value [4] was 60% and 100%. The “Population Normal (%)” value [4] was 95% and 86%, the “Population Pyknosed Nuclei (%)” value [4] was 7% and the “Population Tubulin-Different-Phenotype (%)” value [4] was 28% and 38%. The “Total Cell Count” value [4] was 114 and 78.

In the case of `CC1=C(C(=O)Nc2cc3cn[nH]c3cc2F)C(c2ccc(C(F)(F)F)cc2)CC(=O)N1` (stereo not drawn), the “Population Apoptotic (%)” value [1] is reported as 46%, the “Population Fragmented Nuclei (%)” value [1] is reported as 9% and the “Population Healthy Nuclei (%)” value [1] is reported as 78%. The “Population Hoechst High Intensity Objects (%)” value [1] was 4%, the “Population Membrane Permeable-Phenotype (%)” value [1] was 6% and the “Population Mitochondria Different-Phenotype (%)” value [1] was 5%. For the same compound, the “Population Mitotic Cells (%)” value [1] was 53%, the “Population Normal (%)” value [1] was 95% and the “Population Pyknosed Nuclei (%)” value [1] was 12%. The “Population Tubulin-Different-Phenotype (%)” value [1] was 10%, the “Total Cell Count” value [1] was 190 and the “Population Apoptotic (%)” value [2] was 50%. For the same compound, the “Population Fragmented Nuclei (%)” value [2] was 2%, the “Population Healthy Nuclei (%)” value [2] was 93% and the “Population Hoechst High Intensity Objects (%)” value [2] was 10%. For the same compound, the “Population Membrane Permeable-Phenotype (%)” value [2] was 4%, the “Population Mitochondria Different-Phenotype (%)” value [2] was 9% and the “Population Mitotic Cells (%)” value [2] was 50%. The “Population Normal (%)” value [2] was 89%, the “Population Pyknosed Nuclei (%)” value [2] was 4% and the “Population Tubulin-Different-Phenotype (%)” value [2] was 14%. For the same compound, the “Total Cell Count” value [2] was 76, the “Population Apoptotic (%)” value [5] was 40% and the “Population Fragmented Nuclei (%)” value [5] was 7%. For the same compound, the “Population Healthy Nuclei (%)” value [5] was 77%, the “Population Hoechst High Intensity Objects (%)” value [5] was 8% and the “Population Membrane Permeable-Phenotype (%)” value [5] was 3%. The “Population Mitochondria Different-Phenotype (%)” value [5] was 9%, the “Population Mitotic Cells (%)” value [5] was 60% and the “Population Normal (%)” value [5] was 91%. For the same compound, the “Population Pyknosed Nuclei (%)” value [5] was 14%, the “Population Tubulin-Different-Phenotype (%)” value [5] was 4% and the “Total Cell Count” value [5] was 223. For the same compound, the “Population Apoptotic (%)” value [6] was 50%, the “Population Fragmented Nuclei (%)” value [6] was 21% and the “Population Healthy Nuclei (%)” value [6] was 70%. The “Population Hoechst High Intensity Objects (%)” value [6] was 9%, the “Population Membrane Permeable-Phenotype (%)” value [6] was 5% and the “Population Mitochondria Different-Phenotype (%)” value [6] was 12%. The “Population Mitotic Cells (%)” value [6] was 50%, the “Population Normal (%)” value [6] was 90% and the “Population Pyknosed Nuclei (%)” value [6] was 7%. The “Population Tubulin-Different-Phenotype (%)” value [6] was 25%, the “Total Cell Count” value [6] was 97 and the “Population Apoptotic (%)” value [3] was 56%. For the same compound, the “Population Fragmented Nuclei (%)” value [3] was 8%, the “Population Healthy Nuclei (%)” value [3] was 82% and the “Population Hoechst High Intensity Objects (%)” value [3] was 2%. For the same compound, the “Population Membrane Permeable-Phenotype (%)” value [3] was 6%, the “Population Mitochondria Different-Phenotype (%)” value [3] was 9% and the “Population Mitotic Cells (%)” value [3] was 43%. The “Population Normal (%)” value [3] was 97%, the “Population Pyknosed Nuclei (%)” value [3] was 8% and the “Population Tubulin-Different-Phenotype (%)” value [3] was 9%. The “Total Cell Count” value [3] was 176, the “Population Apoptotic (%)” value [4] was 42% and the “Population Fragmented Nuclei (%)” value [4] was 7%. For the same compound, the “Population Healthy Nuclei (%)” value [4] was 86%, the “Population Hoechst High Intensity Objects (%)” value [4] was 4% and the “Population Membrane Permeable-Phenotype (%)” value [4] was 10%. The “Population Mitochondria Different-Phenotype (%)” value [4] was 13%, the “Population Mitotic Cells (%)” value [4] was 57% and the “Population Normal (%)” value [4] was 95%. The “Population Pyknosed Nuclei (%)” value [4] was 6%, the “Population Tubulin-Different-Phenotype (%)” value [4] was 16% and the “Total Cell Count” value [4] was 93. For the same compound, the “Population Apoptotic (%)” value [7] was 66%, the “Population Fragmented Nuclei (%)” value [7] was 6% and the “Population Healthy Nuclei (%)” value [7] was 86%. The “Population Membrane Permeable-Phenotype (%)” value [7] was 1%, the “Population Mitochondria Different-Phenotype (%)” value [7] was 6% and the “Population Mitotic Cells (%)” value [7] was 33%. For the same compound, the “Population Pyknosed Nuclei (%)” value [7] was 7%, the “Population Tubulin-Different-Phenotype (%)” value [7] was 4% and the “Total Cell Count” value [7] was 277. The “Population Apoptotic (%)” value [8] was 75%, the “Population Fragmented Nuclei (%)” value [8] was 23% and the “Population Healthy Nuclei (%)” value [8] was 68%. The “Population Hoechst High Intensity Objects (%)” value [8] was 6%, the “Population Membrane Permeable-Phenotype (%)” value [8] was 4% and the “Population Mitochondria Different-Phenotype (%)” value [8] was 14%. For the same compound, the “Population Mitotic Cells (%)” value [8] was 25%, the “Population Normal (%)” value [8] was 93% and the “Population Pyknosed Nuclei (%)” value [8] was 8%. The “Population Tubulin-Different-Phenotype (%)” value [8] was 29%, the “Total Cell Count” value [8] was 119 and the “Population Apoptotic (%)” value [9] was 34%. For the same compound, the “Population Fragmented Nuclei (%)” value [9] was 7%, the “Population Healthy Nuclei (%)” value [9] was 85% and the “Population Hoechst High Intensity Objects (%)” value [9] was 2%. The “Population Membrane Permeable-Phenotype (%)” value [9] was 3%, the “Population Mitochondria Different-Phenotype (%)” value [9] was 12% and the “Population Mitotic Cells (%)” value [9] was 65%. For the same compound, the “Population Normal (%)” value [9] was 97%, the “Population Pyknosed Nuclei (%)” value [9] was 7% and the “Population Tubulin-Different-Phenotype (%)” value [9] was 11%. For the same compound, the “Total Cell Count” value [9] was 181, the “Population Apoptotic (%)” value [10] was 75% and the “Population Fragmented Nuclei (%)” value [10] was 6%. The “Population Healthy Nuclei (%)” value [10] was 90%, the “Population Hoechst High Intensity Objects (%)” value [10] was 4% and the “Population Membrane Permeable-Phenotype (%)” value [10] was 6%. For the same compound, the “Population Mitochondria Different-Phenotype (%)” value [10] was 18%, the “Population Mitotic Cells (%)” value [10] was 25% and the “Population Normal (%)” value [10] was 95%. The “Population Pyknosed Nuclei (%)” value [10] was 2%, the “Population Tubulin-Different-Phenotype (%)” value [10] was 12% and the “Total Cell Count” value [10] was 77. For the same compound, the “Population Fragmented Nuclei (%)” value [11] was 7%, the “Population Healthy Nuclei (%)” value [11] was 77% and the “Population Hoechst High Intensity Objects (%)” value [11] was 2%. For the same compound, the “Population Membrane Permeable-Phenotype (%)” value [11] was 3%, the “Population Mitochondria Different-Phenotype (%)” value [11] was 12% and the “Population Normal (%)” value [11] was 97%. The “Population Pyknosed Nuclei (%)” value [11] was 15%, the “Population Tubulin-Different-Phenotype (%)” value [11] was 3% and the “Total Cell Count” value [11] was 438. The “Population Apoptotic (%)” value [12] was 50%, the “Population Fragmented Nuclei (%)” value [12] was 15% and the “Population Healthy Nuclei (%)” value [12] was 76%. For the same compound, the “Population Hoechst High Intensity Objects (%)” value [12] was 3%, the “Population Membrane Permeable-Phenotype (%)” value [12] was 8% and the “Population Mitochondria Different-Phenotype (%)” value [12] was 28%. For the same compound, the “Population Mitotic Cells (%)” value [12] was 50%, the “Population Normal (%)” value [12] was 96% and the “Population Pyknosed Nuclei (%)” value [12] was 8%. For the same compound, the “Population Tubulin-Different-Phenotype (%)” value [12] was 32% and the “Total Cell Count” value [12] was 170.
